Laboratory results taken from ChEMBL document CHEMBL2384915, “Design, synthesis and biological evaluation of novel 3,4,5-trisubstituted aminothiophenes as inhibitors of p53-MDM2 interaction. Part 2” (Bioorg Med Chem, 2013).

How the values were obtained:
PC-3 = assay: Cytotoxicity against human p53 deficient PC3 cells after 72 hrs by SRB assay; type: functional, cell-based; settings: PC-3, 72 h
Summary of the method: (§1)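 Seeded cells cultured overnight, then exposed to serial compound concentrations for 72 h. Fixed with 10% (w/v) TCA at 4 °C for 1 h, stained 30 min with 0.4% SRB in 1% acetic acid, washed with 1% acetic acid, and bound dye extracted with unbuffered Tris base. Absorbance read at 515 nm; inhibition computed versus untreated controls. IC50 derived by Logit method, mean of at least two independent tests.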

A549 [1] = assay: Cytotoxicity against human A549 cells expressing wild type p53 after 72 hrs by SRB assay; type: functional, cell-based; settings: A549, 72 h; summary of the method: as §1
[2] = molecular target: Tumour suppressor p53/oncoprotein Mdm2 (Homo sapiens, UniProt Q00987); assay: (§2) Inhibition of p53/MDM2 (1 to 118) (unknown origin) interaction after 1 hr by fluorescence polarization assay; type: protein assay
A549 [3] = assay: Selectivity ratio of IC50 for human p53 deficient PC3 cells to IC50 for human A549 cells expressing wild type p53; type: functional
[4] = molecular target: Tumour suppressor p53/oncoprotein Mdm2 (Homo sapiens, UniProt P04637+Q00987); assay: as §2; type: protein assay
Tumour suppressor p53/oncoprotein Mdm2 (Homo sapiens, UniProt P04637+Q00987), sequence (P04637 whole entry): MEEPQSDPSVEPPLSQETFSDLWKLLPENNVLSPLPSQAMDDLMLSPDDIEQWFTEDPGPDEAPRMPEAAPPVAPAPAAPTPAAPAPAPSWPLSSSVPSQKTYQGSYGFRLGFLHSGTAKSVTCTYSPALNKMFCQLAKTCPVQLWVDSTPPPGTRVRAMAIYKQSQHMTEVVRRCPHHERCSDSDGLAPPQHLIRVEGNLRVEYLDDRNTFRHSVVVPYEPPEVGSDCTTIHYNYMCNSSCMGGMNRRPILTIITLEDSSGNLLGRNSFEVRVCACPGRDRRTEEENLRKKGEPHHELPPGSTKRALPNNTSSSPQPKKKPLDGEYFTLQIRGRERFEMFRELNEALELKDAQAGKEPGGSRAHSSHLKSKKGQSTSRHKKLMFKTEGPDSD
Tumour suppressor p53/oncoprotein Mdm2 (Homo sapiens, UniProt P04637+Q00987), sequence (Q00987 whole entry): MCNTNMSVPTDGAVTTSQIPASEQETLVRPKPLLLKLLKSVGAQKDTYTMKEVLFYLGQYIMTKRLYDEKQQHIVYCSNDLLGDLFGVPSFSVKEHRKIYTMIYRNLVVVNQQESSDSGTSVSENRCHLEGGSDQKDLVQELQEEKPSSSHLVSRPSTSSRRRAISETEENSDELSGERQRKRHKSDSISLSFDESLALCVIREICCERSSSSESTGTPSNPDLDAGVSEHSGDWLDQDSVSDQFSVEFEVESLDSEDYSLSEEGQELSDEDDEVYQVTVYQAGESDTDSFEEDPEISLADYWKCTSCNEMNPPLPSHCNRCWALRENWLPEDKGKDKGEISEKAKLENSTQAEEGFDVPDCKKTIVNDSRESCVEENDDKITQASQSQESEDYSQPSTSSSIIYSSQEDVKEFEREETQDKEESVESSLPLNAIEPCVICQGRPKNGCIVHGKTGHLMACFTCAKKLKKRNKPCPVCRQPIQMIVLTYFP

Tumour suppressor p53/oncoprotein Mdm2 (Homo sapiens, UniProt Q00987), sequence (P04637 whole entry): as the sequence (P04637 whole entry) above
Tumour suppressor p53/oncoprotein Mdm2 (Homo sapiens, UniProt Q00987), sequence (Q00987 whole entry): as the sequence (Q00987 whole entry) above

**Q.** How did the IC50 (PC-3) turn out when `COC(=O)c1c(N)sc(-c2ccc(Cl)cc2)c1-c1ccc(Cl)cc1` was run?
**A.** 2.78 µM

**Q.** And the IC50 (A549 [1])?
**A.** 5.04 µM

**Q.** `Nc1sc(-c2ccc(Br)cc2)c(-c2ccc(Cl)cc2)c1C(=O)NC1CCCCC1` was tested. Which Ki [2] did it give?
**A.** 1.06 µM

**Q.** And the IC50 (PC-3)?
**A.** 28.4 µM

**Q.** And the IC50 (A549 [1])?
**A.** 9.59 µM

**Q.** Which Ki [2] does the source give for `Nc1sc(-c2ccc(F)cc2)c(-c2ccc(Cl)cc2)c1C(=O)NCc1ccccc1` here?
**A.** 0.6 µM

**Q.** What about the IC50 (PC-3) of the same compound?
**A.** 25.8 µM

**Q.** And the IC50 (A549 [1])?
**A.** 9.95 µM

**Q.** How did the IC50 (PC-3) turn out when `Clc1ccc(-c2sc3ncnc(N4CCCCC4)c3c2-c2ccc(Cl)cc2)cc1` was run?
**A.** > 50 µM

**Q.** What about the IC50 (A549 [1]) of the same compound?
**A.** > 50 µM

**Q.** Which IC50 (PC-3) does the source give for `O=C1CC(c2ccccc2)c2c(sc(-c3ccc(Cl)cc3)c2-c2ccc(Cl)cc2)N1` (stereo unspecified) here?
**A.** > 50 µM

**Q.** What about the IC50 (A549 [1]) of the same compound?
**A.** 17.2 µM

**Q.** `COc1ccc(C2=N[C@@H](c3ccc(Cl)cc3)[C@@H](c3ccc(Cl)cc3)N2C(=O)N2CCNC(=O)C2)c(OC(C)C)c1` [NUTLIN-3] was tested. Which IC50 (PC-3) did it give?
**A.** 20 µM

**Q.** And the IC50 (A549 [1])?
**A.** 4.62 µM

**Q.** `Nc1sc(-c2ccccc2)c(-c2ccc(Cl)cc2)c1C(=O)N1CCCC1` was tested. Which Ki [2] did it give?
**A.** 1.96 µM

**Q.** And the IC50 (PC-3)?
**A.** 22.2 µM

**Q.** And the IC50 (A549 [1])?
**A.** 5.8 µM

**Q.** How did the Ki [2] turn out when `Nc1sc(-c2ccccc2)c(-c2ccc(Cl)cc2)c1C(=O)N1CCOCC1` was run?
**A.** 0.28 µM

**Q.** And the IC50 (PC-3)?
**A.** 29.3 µM

**Q.** What about the IC50 (A549 [1]) of the same compound?
**A.** 14.2 µM

**Q.** Which results are given for `Nc1sc(-c2ccc(Br)cc2)c(-c2ccc(Cl)cc2)c1C(=O)NC1CC1`?
**A.** Ki [2]: 2.18 µM; IC50 (PC-3): 37.3 µM; IC50 (A549 [1]): > 50 µM

**Q.** Which results are given for `Nc1sc(-c2ccc(Cl)cc2)c(-c2ccc(Cl)cc2)c1C(=S)NC1CCCCC1`?
**A.** Ki [2]: 0.32 µM; IC50 (PC-3): 27.7 µM; IC50 (A549 [1]): 7.41 µM

**Q.** For `Nc1sc(-c2ccc(F)cc2)c(-c2ccc(Cl)cc2)c1C(=O)NC1CC1`, which Ki [2] is on record?
**A.** 0.34 µM

**Q.** What about the IC50 (PC-3) of the same compound?
**A.** 27.9 µM

**Q.** And the IC50 (A549 [1])?
**A.** 3 µM

**Q.** And the “Ratio IC50” value (A549 [3])?
**A.** >5

**Q.** With `Clc1ccc(-c2sc3ncnc(NC4CC4)c3c2-c2ccc(Cl)cc2)cc1` as the compound, how does the IC50 (PC-3) read?
**A.** > 50 µM

**Q.** What about the IC50 (A549 [1]) of the same compound?
**A.** 42.8 µM

**Q.** Which Ki [2] does the source give for `Nc1sc(-c2ccc(Br)cc2)c(-c2ccc(Cl)cc2)c1C(=O)NCc1ccccc1` here?
**A.** 0.76 µM

**Q.** What about the IC50 (PC-3) of the same compound?
**A.** > 50 µM

**Q.** And the IC50 (A549 [1])?
**A.** 18.7 µM

**Q.** Which results are given for `Nc1sc(-c2ccc(Cl)cc2)c(-c2ccc(Cl)cc2)c1C(=O)N1CCCC1`?
**A.** IC50 (PC-3): 6.22 µM; IC50 (A549 [1]): 0.89 µM

**Q.** Which IC50 (PC-3) does the source give for `Nc1sc(-c2ccc(Cl)cc2)c(-c2ccc(Cl)cc2)c1C(=O)NC1CC1` here?
**A.** 3.68 µM

**Q.** What about the IC50 (A549 [1]) of the same compound?
**A.** 1.95 µM

**Q.** `Nc1sc(-c2ccc(Cl)cc2)c(-c2ccc(Cl)cc2)c1C(=S)NC1CC1` was tested. Which Ki [2] did it give?
**A.** 0.086 µM

**Q.** What about the IC50 (PC-3) of the same compound?
**A.** 22.1 µM

**Q.** And the IC50 (A549 [1])?
**A.** 8.28 µM

**Q.** `Nc1sc(-c2ccc([N+](=O)[O-])cc2)c(-c2ccc(Cl)cc2)c1C(=O)N1CCCCC1` was tested. Which Ki [4] did it give?
**A.** Not Active

**Q.** With `CC(C)(C)NC(=S)c1c(N)sc(-c2ccc(Cl)cc2)c1-c1ccc(Cl)cc1` as the compound, how does the Ki [2] read?
**A.** 0.58 µM

**Q.** What about the IC50 (PC-3) of the same compound?
**A.** 34 µM

**Q.** What about the IC50 (A549 [1]) of the same compound?
**A.** > 50 µM

**Q.** For `Nc1sc(-c2ccccc2)c(-c2ccc(Cl)cc2)c1C(=O)NCc1ccccc1`, which Ki [2] is on record?
**A.** 1.14 µM

**Q.** What about the IC50 (PC-3) of the same compound?
**A.** 22.8 µM

**Q.** What about the IC50 (A549 [1]) of the same compound?
**A.** 8.51 µM

**Q.** Which results are given for `Nc1sc(-c2ccc(F)cc2)c(-c2ccc(Cl)cc2)c1C(=O)N1CCCC1`?
**A.** Ki [2]: 1.22 µM; IC50 (PC-3): 20.4 µM; IC50 (A549 [1]): 18.8 µM

**Q.** Which IC50 (PC-3) does the source give for `Nc1sc(-c2ccc(Cl)cc2)c(-c2ccc(Cl)cc2)c1C(=O)NC1CCCCC1` here?
**A.** 7.3 µM

**Q.** And the IC50 (A549 [1])?
**A.** 2.41 µM

**Q.** Which Ki [4] does the source give for `Nc1sc(-c2ccc([N+](=O)[O-])cc2)c(-c2ccc(Cl)cc2)c1C(=O)NC1CCCCC1` here?
**A.** Not Active

**Q.** And the IC50 (PC-3)?
**A.** 25.9 µM

**Q.** And the IC50 (A549 [1])?
**A.** 15 µM

**Q.** For `Nc1sc(-c2ccc(Br)cc2)c(-c2ccc(Cl)cc2)c1C(=O)N1CCOCC1`, which Ki [2] is on record?
**A.** 1.48 µM

**Q.** What about the IC50 (PC-3) of the same compound?
**A.** > 50 µM

**Q.** And the IC50 (A549 [1])?
**A.** 7.49 µM

**Q.** And the “Ratio IC50” value (A549 [3])?
**A.** >5

**Q.** `Clc1ccc(-c2sc3ncnc(N4CCOCC4)c3c2-c2ccc(Cl)cc2)cc1` was tested. Which IC50 (PC-3) did it give?
**A.** > 50 µM

**Q.** And the IC50 (A549 [1])?
**A.** > 50 µM

**Q.** For `Nc1[nH]c(-c2ccc(Cl)cc2)c(-c2ccc(Cl)cc2)c1C(=O)NC1CC1`, which Ki [2] is on record?
**A.** 0.53 µM

**Q.** And the IC50 (PC-3)?
**A.** 19.3 µM

**Q.** What about the IC50 (A549 [1]) of the same compound?
**A.** 4.62 µM

**Q.** Which results are given for `Nc1sc(-c2ccc([N+](=O)[O-])cc2)c(-c2ccc(Cl)cc2)c1C(=O)N1CCCC1`?
**A.** Ki [4]: Not Active; IC50 (PC-3): 42.6 µM; IC50 (A549 [1]): 10.7 µM

**Q.** With `Nc1sc(-c2ccc(F)cc2)c(-c2ccc(Cl)cc2)c1C(=O)N1CCOCC1` as the compound, how does the Ki [2] read?
**A.** 0.22 µM

**Q.** What about the IC50 (PC-3) of the same compound?
**A.** 25.1 µM

**Q.** What about the IC50 (A549 [1]) of the same compound?
**A.** 12.7 µM

**Q.** Which results are given for `Nc1sc(-c2ccccc2)c(-c2ccc(Cl)cc2)c1C(=O)NC1CC1`?
**A.** Ki [2]: 0.63 µM; IC50 (PC-3): 17.1 µM; IC50 (A549 [1]): 4.3 µM

**Q.** With `Nc1sc(-c2ccc(Cl)cc2)c(-c2ccc(Cl)cc2)c1C(=S)NC1CCCC1` as the compound, how does the Ki [2] read?
**A.** 0.17 µM

**Q.** And the IC50 (PC-3)?
**A.** 29 µM

**Q.** And the IC50 (A549 [1])?
**A.** 22.1 µM

**Q.** With `CCOC(=O)c1c(N)[nH]c(-c2ccc(Cl)cc2)c1-c1ccc(Cl)cc1` as the compound, how does the Ki [2] read?
**A.** 1.24 µM

**Q.** And the IC50 (PC-3)?
**A.** 16.1 µM

**Q.** What about the IC50 (A549 [1]) of the same compound?
**A.** 2.53 µM

**Q.** And the “Ratio IC50” value (A549 [3])?
**A.** >5

**Q.** What does the source list for `Nc1sc(-c2ccc(Br)cc2)c(-c2ccc(Cl)cc2)c1C(=O)N1CCCC1`?
**A.** Ki [2]: 0.75 µM; IC50 (PC-3): 37.5 µM; IC50 (A549 [1]): 7.46 µM; Ratio IC50 (A549 [3]): >5

**Q.** `Clc1ccc(-c2sc3ncnc(NC4CCCCC4)c3c2-c2ccc(Cl)cc2)cc1` was tested. Which IC50 (PC-3) did it give?
**A.** > 50 µM

**Q.** What about the IC50 (A549 [1]) of the same compound?
**A.** > 50 µM

**Q.** Which results are given for `Nc1sc(-c2ccc([N+](=O)[O-])cc2)c(-c2ccc(Cl)cc2)c1C(=O)N1CCOCC1`?
**A.** Ki [4]: Not Active; IC50 (PC-3): > 50 µM; IC50 (A549 [1]): 16.7 µM

**Q.** With `Nc1sc(-c2ccc([N+](=O)[O-])cc2)c(-c2ccc(Cl)cc2)c1C(=O)NC1CC1` as the compound, how does the Ki [4] read?
**A.** Not Active

**Q.** `O=C1CC(c2ccco2)c2c(sc(-c3ccc(Cl)cc3)c2-c2ccc(Cl)cc2)N1` (stereo unspecified) was tested. Which IC50 (PC-3) did it give?
**A.** > 50 µM

**Q.** And the IC50 (A549 [1])?
**A.** 25.4 µM

**Q.** `O=C1CC(c2cccs2)c2c(sc(-c3ccc(Cl)cc3)c2-c2ccc(Cl)cc2)N1` (stereo unspecified) was tested. Which IC50 (PC-3) did it give?
**A.** > 50 µM

**Q.** And the IC50 (A549 [1])?
**A.** 20.2 µM
